ChEMBL document CHEMBL1275595, “Antimicrobial activity of a halocidin-derived peptide resistant to attacks by proteases” (2010)
≈ marks a conversion by molar mass, not a printed value. Calls of active or inactive are those of the source. No cut-off for these calls is given here. Numbered stars: 1 amine (or outer) side, 2 acyl side, 3 side chain; on linkers, the order of the positions; unused ones are H or OH. Bridge positions count the residues as written; N and C are the ends. Square brackets hold non-standard residues; d marks the D form. Peptide text beside a SMILES is read from it. I, II: the chains in the order shown. Gly(αS-SH) = O=C([C@@H](N[*:1])S[*:3])[*:2]; Nva(4-oxo) = CC(=O)C[C@H](N)C(=O)O

What was measured:
Staphylococcus aureus [1] = assay: Antimicrobial activity against methicillin-resistant Staphylococcus aureus CCARM 3696 by radial diffusion assay incubated with trypsin; assay type: functional, organism-based
Staphylococcus aureus [2] = assay: Antimicrobial activity against methicillin-resistant Staphylococcus aureus CCARM 3696 by radial diffusion assay incubated with chymotrypsin; assay type: functional, organism-based
Listeria monocytogenes = assay: Antimicrobial activity against Listeria monocytogenes KCTC 19111 after 18 hrs by broth dilution method; assay type: functional; conditions: KCTC 19111, 18 h
Outline: (§1)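 Broth microdilution following CLSI recommendations. Bacteria were grown overnight to stationary phase in Mueller-Hinton broth, then diluted in fresh MHB to 2 × 10^5 CFU/ml. Peptide or antibiotic stocks of 640 μg/ml in 0.01% acetic acid were serially 2-fold diluted to 10 μg/ml, and each was added to the bacterial suspension at 11 μl per 100 μl. Plates were incubated 18 h at 37°C. MIC was taken as the lowest concentration giving no visible turbidity, in triplicate.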

Citrobacter freundii = assay: Antimicrobial activity against Citrobacter freundii KCTC 2359 after 18 hrs by broth dilution method; assay type: functional; conditions: KCTC 2359, 18 h; outline: as §1
Escherichia coli = assay: Antimicrobial activity against Escherichia coli KCTC 1039 after 18 hrs by broth dilution method; assay type: functional; conditions: KCTC 1039, 18 h; outline: as §1
Enterococcus faecium = assay: Antimicrobial activity against vancomycin-resistant Enterococcus faecium CCARM 5028 after 18 hrs by broth dilution method; assay type: functional; conditions: CCARM 5028, 18 h
Outline: (§2)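 Broth dilution per CLSI. Bacteria were grown overnight to stationary phase in Mueller-Hinton broth and diluted in fresh MHB to 2 × 10^5 CFU/ml. Stocks at 640 μg/ml in 0.01% acetic acid were 2-fold serially diluted to 10 μg/ml, and 11 μl was added to 100 μl of bacteria. After 18 h at 37°C, MIC was the lowest concentration with no visible turbidity. Run in triplicate.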

Klebsiella oxytoca = assay: Antimicrobial activity against Klebsiella oxytoca KCTC 1686 after 18 hrs by broth dilution method; assay type: functional; conditions: KCTC 1686, 18 h; outline: as §1
Salmonella enterica = assay: Antimicrobial activity against Salmonella enterica KCTC 2930 after 18 hrs by broth dilution method; assay type: functional; conditions: KCTC 2930, 18 h; outline: as §1
Pseudomonas aeruginosa = assay: Antimicrobial activity against multidrug-resistant Pseudomonas aeruginosa CCARM 2161 after 18 hrs by broth dilution method; assay type: functional; conditions: CCARM 2161, 18 h; outline: as §2
Micrococcus luteus = assay: Antimicrobial activity against Micrococcus luteus KCTC 9341 after 18 hrs by broth dilution method; assay type: functional; conditions: KCTC 9341, 18 h; outline: as §1
Bacillus subtilis = assay: Antimicrobial activity against Bacillus subtilis KCTC 2213 after 18 hrs by broth dilution method; assay type: functional; conditions: KCTC 2213, 18 h; outline: as §1
Staphylococcus aureus [3] = assay: Antimicrobial activity against methicillin-resistant Staphylococcus aureus CCARM 3696 after 18 hrs by broth dilution method; assay type: functional; conditions: CCARM 3696, 18 h; outline: as §2

Row | SMILES | Activity (Staphylococcus aureus [1]) | Activity (Staphylococcus aureus [2]) | MIC (Listeria monocytogenes) [µg/mL] | MIC (Citrobacter freundii) [µg/mL] | MIC (Escherichia coli) [µg/mL] | MIC (Enterococcus faecium) [µg/mL] | MIC (Klebsiella oxytoca) [µg/mL] | MIC (Salmonella enterica) [µg/mL] | MIC (Pseudomonas aeruginosa) [µg/mL] | MIC (Micrococcus luteus) [µg/mL] | MIC (Bacillus subtilis) [µg/mL] | MIC (Staphylococcus aureus [3]) [µg/mL]
1 | CC(C)C[C@H](NC(=O)CNC(=O)[C@H](Cc1cnc[nH]1)NC(=O)[C@H](Cc1cnc[nH]1)NC(=O)[C@H](CC(C)C)NC(=O)[C@H](CC(C)C)NC(=O)[C@H](C)NC(=O)[C@H](CC(N)=O)NC(=O)[C@H](CC(C)C)NC(=O)[C@H](Cc1c[nH]c2ccccc12)NC(=O)[C@@H](N)CCCCN)C(=O)N[C@@H](CC(N)=O)C(=O)N[C@@H](CSSC[C@H](NC(=O)[C@H](CC(N)=O)NC(=O)[C@H](CC(C)C)NC(=O)CNC(=O)[C@H](Cc1cnc[nH]1)NC(=O)[C@H](Cc1cnc[nH]1)NC(=O)[C@H](CC(C)C)NC(=O)[C@H](CC(C)C)NC(=O)[C@H](C)NC(=O)[C@H](CC(N)=O)NC(=O)[C@H](CC(C)C)NC(=O)[C@H](Cc1c[nH]c2ccccc12)NC(=O)[C@@H](N)CCCCN)C(=O)N[C@@H](C)C(=O)N[C@@H](CCCCN)C(=O)O)C(=O)N[C@@H](C)C(=O)N[C@@H](CCCCN)C(=O)O (I: H-KWLNALLHHGLNCAK-OH / II: H-KWLNALLHHGLNCAK-OH; disulfide I:13-II:13) | Active |  |  |  |  |  |  |  |  |  |  | 
2 | CC(C)C[C@H](NC(=O)[C@H](CC(C)C)NC(=O)[C@H](C)NC(=O)[C@H](CC(N)=O)NC(=O)[C@H](CC(C)C)NC(=O)[C@H](Cc1c[nH]c2ccccc12)NC(=O)[C@@H](N)CCCCN)C(=O)O (H-KWLNALL-OH) |  | inactive |  |  |  |  |  |  |  |  |  | 
3 | CC(C)C[C@H](NC(=O)CNC(=O)[C@H](Cc1cnc[nH]1)NC(=O)[C@H](Cc1cnc[nH]1)NC(=O)[C@H](CC(C)C)NC(=O)[C@H](CC(C)C)NC(=O)[C@H](C)NC(=O)[C@H](CC(N)=O)NC(=O)[C@H](CC(C)C)NC(=O)[C@H](Cc1c[nH]c2ccccc12)NC(=O)[C@@H](N)CCCCN)C(=O)N[C@@H](CC(N)=O)C(=O)N[C@@H](CSSC[C@H](NC(=O)[C@H](CC(N)=O)NC(=O)[C@H](CC(C)C)NC(=O)CNC(=O)[C@H](Cc1cnc[nH]1)NC(=O)[C@H](Cc1cnc[nH]1)NC(=O)[C@H](CC(C)C)NC(=O)[C@H](CC(C)C)NC(=O)[C@H](C)NC(=O)[C@H](CC(N)=O)NC(=O)[C@H](CC(C)C)NC(=O)[C@H](Cc1c[nH]c2ccccc12)NC(=O)[C@@H](N)CCCCN)C(=O)N[C@@H](C)C(=O)N[C@@H](CCCCN)C(=O)NCC(=O)N[C@H](C(=O)N[C@@H](CC(C)C)C(=O)N[C@@H](C)C(N)=O)C(C)C)C(=O)N[C@@H](C)C(=O)N[C@@H](CCCCN)C(=O)O (I: H-KWLNALLHHGLNCAKGVLA-NH2 / II: H-KWLNALLHHGLNCAK-OH; disulfide I:13-II:13) | Active |  |  |  |  |  |  |  |  |  |  | 
4 | CO/N=C(\C(=O)N[C@@H]1C(=O)N2C(C(=O)O)=C(CSc3nc(=O)c(O)nn3C)CS[C@H]12)c1csc(N)n1 [CEFTRIAXONE] |  |  | < 1 | 2 (≈ 3.61 µM) | < 1 | > 64 | < 1 | 4 (≈ 7.21 µM) | > 64 | 16 (≈ 28.9 µM) | < 1 | > 64
5 | CC(C)C[C@H](NC(=O)CNC(=O)[C@H](Cc1cnc[nH]1)NC(=O)[C@H](Cc1cnc[nH]1)NC(=O)[C@H](CC(C)C)NC(=O)[C@H](CC(C)C)NC(=O)[C@H](C)N)C(=O)N[C@@H](CC(N)=O)C(=O)N[C@@H](CSSC[C@H](NC(=O)[C@H](CC(N)=O)NC(=O)[C@H](CC(C)C)NC(=O)CNC(=O)[C@H](Cc1cnc[nH]1)NC(=O)[C@H](Cc1cnc[nH]1)NC(=O)[C@H](CC(C)C)NC(=O)[C@H](CC(C)C)NC(=O)[C@H](C)NC(=O)[C@H](CC(N)=O)NC(=O)[C@H](CC(C)C)NC(=O)[C@H](Cc1c[nH]c2ccccc12)NC(=O)[C@@H](N)CCCCN)C(=O)N[C@@H](C)C(=O)N[C@@H](CCCCN)C(=O)NCC(=O)N[C@H](C(=O)N[C@@H](CC(C)C)C(=O)N[C@@H](C)C(N)=O)C(C)C)C(=O)N[C@@H](C)C(=O)N[C@@H](CCCCN)C(=O)NCC(=O)N[C@H](C(=O)N[C@@H](CC(C)C)C(=O)N[C@@H](C)C(N)=O)C(C)C (I: H-KWLNALLHHGLNCAKGVLA-NH2 / II: H-ALLHHGLNCAKGVLA-NH2; disulfide I:13-II:9) |  |  | 4 (≈ 1.12 µM) | 8 (≈ 2.24 µM) | 4 (≈ 1.12 µM) | 4 (≈ 1.12 µM) | 4 (≈ 1.12 µM) | 4 (≈ 1.12 µM) | 8 (≈ 2.24 µM) | 8 (≈ 2.24 µM) | 4 (≈ 1.12 µM) | 8 (≈ 2.24 µM)
6 | CC(C)C[C@H](NC(=O)CNC(=O)[C@H](Cc1cnc[nH]1)NC(=O)[C@H](Cc1cnc[nH]1)NC(=O)[C@H](CC(C)C)NC(=O)[C@H](CC(C)C)NC(=O)[C@H](C)NC(=O)[C@H](CC(N)=O)NC(=O)[C@H](CC(C)C)NC(=O)[C@H](Cc1c[nH]c2ccccc12)NC(=O)[C@@H](N)CCCCN)C(=O)N[C@@H](CC(N)=O)C(=O)N[C@@H](CSS[C@H](NC(=O)[C@H](CC(N)=O)NC(=O)[C@H](CC(C)C)NC(=O)CNC(=O)[C@H](Cc1cnc[nH]1)NC(=O)[C@H](Cc1cnc[nH]1)NC(=O)[C@H](CC(C)C)NC(=O)[C@H](CC(C)C)NC(=O)[C@H](C)NC(=O)[C@H](CC(N)=O)NC(=O)[C@H](CC(C)C)NC(=O)[C@@H](N)Cc1c[nH]c2ccccc12)C(=O)N[C@@H](C)C(=O)N[C@@H](CCCCN)C(=O)O)C(=O)N[C@@H](C)C(=O)N[C@@H](CCCCN)C(=O)O (I: H-KWLNALLHHGLNCAK-OH / II: H-WLNALLHHGLN[Gly(αS-SH)]AK-OH; disulfide I:13-II:12) | Active |  |  |  |  |  |  |  |  |  |  | 
7 | C[C@H]1[C@H](NC(=O)/C(=N\OC(C)(C)C(=O)O)c2csc(N)n2)C(=O)N1S(=O)(=O)O [AZTREONAM] |  |  | < 1 | 4 (≈ 9.19 µM) | < 1 | > 64 | < 1 | > 64 | 8 (≈ 18.4 µM) | > 64 | > 64 | > 64
8 | CC(=O)C[C@H](NC(=O)[C@H](CC(C)C)NC(=O)CNC(=O)[C@H](Cc1cnc[nH]1)NC(=O)[C@H](Cc1cnc[nH]1)NC(=O)[C@H](CC(C)C)NC(=O)[C@H](CC(C)C)NC(=O)[C@H](C)NC(=O)[C@H](CC(N)=O)NC(=O)[C@H](CC(C)C)NC(=O)[C@@H](N)Cc1c[nH]c2ccccc12)C(=O)N[C@@H](CSSC[C@H](NC(=O)[C@H](CC(N)=O)NC(=O)[C@H](CC(C)C)NC(=O)CNC(=O)[C@H](Cc1cnc[nH]1)NC(=O)[C@H](Cc1cnc[nH]1)NC(=O)[C@H](CC(C)C)NC(=O)[C@H](CC(C)C)NC(=O)[C@H](C)NC(=O)[C@H](CC(N)=O)NC(=O)[C@H](CC(C)C)NC(=O)[C@@H](N)Cc1c[nH]c2ccccc12)C(=O)N[C@@H](C)C(=O)N[C@@H](CCCCN)C(=O)O)C(=O)N[C@@H](C)C(=O)N[C@@H](CCCCN)C(=O)O (I: H-WLNALLHHGL[Nva(4-oxo)]CAK-OH / II: H-WLNALLHHGLNCAK-OH; disulfide I:12-II:12) | inactive |  |  |  |  |  |  |  |  |  |  | 
9 | CC(C)(O/N=C(\C(=O)N[C@@H]1C(=O)N2C(C(=O)[O-])=C(C[n+]3ccccc3)CS[C@H]12)c1csc(N)n1)C(=O)O [CEFTAZIDIME] |  |  | < 1 | 8 (≈ 14.6 µM) | < 1 | > 64 | < 1 | > 64 | 4 (≈ 7.32 µM) | > 64 | 4 (≈ 7.32 µM) | > 64
